Measurements: paper PMC9065027 (RSC Advances, 2019)

Legend:
LdNH = assay: NMR Saturation Transfer Difference; format: binding, Leishmania donovani; conditions: 100 μM LdNH, 2 mM compound, 2 s saturation time
How it was run: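 STD spectra acquired in alternating scans, on-resonance at −1 ppm and off-resonance at 20 ppm. DPFGSE water suppression, 2 s saturation time, 1024 scans.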

HSV-1 = conditions: cited from earlier work
HSV-2 = conditions: cited from earlier work
[1] = tested on: amastigote parasite Leishmania amazonensis; conditions: cited from earlier work

Row | SMILES | STD signals in presence of LdNH (LdNH) | anti-viral activity EC50 (HSV-1) | anti-viral activity EC50 (HSV-2) | leishmanicidal activity IC50 [1] | IC50 ([1]; read-out: leishmanicidal activity IC50, value in brackets)
1 | C[C@@H]1O[C@@H](Oc2c(-c3ccc(O)cc3)oc3cc(O)cc(O)c3c2=O)[C@H](O[C@@H]2OC[C@@H](O)[C@H](O)[C@H]2O)[C@H](O)[C@H]1O [compound 2, kaempferol 3-O-β-D-xylopyranosyl-(1→2)-α-L-rhamnopyranoside] | much more intense | 7.4 µg/mL | 9.0 µg/mL | – | –
2 | C[C@@H]1O[C@@H](Oc2c(-c3ccc(O)cc3)oc3cc(O)cc(O)c3c2=O)[C@H](O)[C@H](O)[C@H]1O [compound 1, kaempferol 3-O-α-L-rhamnopyranoside] | only weak resonances | – | – | 70 µg/mL | 162 µM
